# Assay results taken from ChEMBL document CHEMBL4368930, “Synthesis and anti-HSV activity of tricyclic penciclovir and hydroxybutylguanine derivatives” (Bioorg Med Chem, 2019).
# Assays:
# [1] = test system: Human alphaherpesvirus 1; experiment: Antiviral activity against thymidine kinase deficient and aciclovir resistant herpes simplex virus 1 KOS infected in HEL cells assessed as reduction in virus-induced cytopathogenicity by microscopic analysis; assay type: functional, organism-based; conditions: Human alphaherpesvirus 1, strain KOS
# [2] = test system: Human alphaherpesvirus 1; experiment: Antiviral activity against herpes simplex virus 1 KOS infected in HEL cells assessed as reduction in virus-induced cytopathogenicity by microscopic analysis; assay type: functional, organism-based; conditions: Human alphaherpesvirus 1, strain KOS
# [3] = Cytotoxicity against HEL cells assessed as effect on cell morphology at 0.32 to 200 uM by microscopic analysis; assay type: cell-based; conditions: human
# [4] = Cytostatic activity against human HAP1 cells; assay type: ADME, cell-based
# [5] = test system: Human betaherpesvirus 5; experiment: Antiviral activity against Human cytomegalovirus AD169 assessed as reduction in virus-induced cytopathogenicity by microscopic analysis; assay type: functional, organism-based; conditions: Human betaherpesvirus 5, strain AD169
# [6] = test system: Human betaherpesvirus 5; experiment: Antiviral activity against Human cytomegalovirus Davis assessed as reduction in virus-induced cytopathogenicity by microscopic analysis; assay type: functional, organism-based; conditions: Human betaherpesvirus 5, Davis
# [7] = test system: NCI-H460; experiment: Cytostatic activity against human NCI-H460 cells; assay type: ADME, cell-based
# [8] = test system: K562; experiment: Cytostatic activity against human K562 cells; assay type: ADME, cell-based
# [9] = test system: Human alphaherpesvirus 3; experiment: Antiviral activity against Varicella-zoster virus Oka harboring thymidine kinase infected in HEL cells assessed as reduction in virus plaque formation; assay type: functional, organism-based; conditions: Human alphaherpesvirus 3, Oka
# [10] = test system: HL-60; experiment: Cytostatic activity against human HL60 cells; assay type: ADME, cell-based
# [11] = test system: TERT-RPE1; experiment: Cytostatic activity against human hTERT-RPE1 cells; assay type: ADME, cell-based; conditions: RPE-1
# How it was run: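 Cell proliferation was measured against the number of cells in untreated controls.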
# [12] = Cytostatic activity against human DND41 cells; assay type: ADME, cell-based
# [13] = test system: Z-138; experiment: Cytostatic activity against human Z138 cells; assay type: ADME, cell-based
# [14] = test system: CAPAN-1; experiment: Cytostatic activity against human Capan1 cells; assay type: ADME, cell-based
# [15] = test system: Human alphaherpesvirus 3; experiment: Antiviral activity against thymidine kinase deficient Varicella-zoster virus 07-1 infected in HEL cells assessed as reduction in virus plaque formation; assay type: functional, organism-based; conditions: Human alphaherpesvirus 3, 07-1, HEL
# [16] = test system: Human alphaherpesvirus 2; experiment: Antiviral activity against herpes simplex virus 2 G infected in HEL cells assessed as reduction in virus-induced cytopathogenicity by microscopic analysis; assay type: functional, organism-based; conditions: Human alphaherpesvirus 2, G
# How it was run: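 Confluent cell monolayers were inoculated with 100 CCID50 of virus or 20 PFU. After a 1–2 h adsorption, residual virus was removed and cultures were incubated with the test compounds at 200, 40, 8, 1.6 and 0.32 μM. Cytopathicity was scored once it was complete in untreated infected controls.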
Structure (SMILES),EC50 [1] [µM],EC50 [2] [µM],MCC at up to 200 µM [3] [µM],IC50 [4] [µM],EC50 [5] [µM],EC50 [6] [µM],IC50 [7] [µM],IC50 [8] [µM],EC50 [9] [µM],IC50 [10] [µM],IC50 [11] [µM],IC50 [12] [µM],IC50 [13] [µM],IC50 [14] [µM],EC50 [15] [µM],EC50 [16] [µM]
CCOc1ccc(-c2cn3c(=O)c4ncn(CCC(CO)CO)c4nc3[nH]2)cc1,> 100,76.5,> 100,> 100,> 100,> 100,95.4,> 100,> 100,> 100,> 100,> 100,> 100,> 100,> 100,> 20
O=c1c2ncn(CCC(CO)CO)c2nc2[nH]c(-c3ccc(C(F)(F)F)cc3)cn12,> 100,20,≥ 100,37.8,63.1,76.5,12.5,> 100,49.5,55.3,51.5,56.5,76.1,17.2,100,31.7
COc1cc([C@@H]2c3cc4c(cc3[C@@H](O[C@@H]3O[C@@H]5CO[C@@H](C)O[C@H]5[C@H](O)[C@H]3O)[C@H]3COC(=O)[C@H]23)OCO4)cc(OC)c1O [ETOPOSIDE],–,–,–,0.04,–,–,1.35,0.54,–,0.03,0.23,0.06,1.06,0.15,–,–
Nc1nc2c(ncn2CCC(CO)CO)c(=O)[nH]1 [PENCICLOVIR],0.2,0.8,> 100,> 100,> 100,> 100,> 100,> 100,3.5,> 100,> 100,> 100,> 100,93,33.4,0.2
O=c1c2ncn(CCCCO)c2nc2[nH]c(-c3ccc(F)cc3)cn12,> 100,> 100,> 100,> 100,–,–,55.5,> 100,–,> 100,> 100,> 100,> 100,56.1,–,> 100
Nc1nc2c(ncn2CCCCO)c(=O)[nH]1,10,1.5,> 100,> 100,> 100,> 100,> 100,> 100,76.5,> 100,> 100,> 100,> 100,72.7,> 100,2.1
O=c1c2ncn(CCCCO)c2nc2[nH]c(-c3ccc4c(c3)OCO4)cn12,> 100,> 100,> 100,> 100,–,–,> 100,> 100,–,> 100,> 100,> 100,> 100,92.8,–,> 100
Nc1nc2c(ncn2COC(CO)CO)c(=O)[nH]1 [GANCICLOVIR],–,–,> 250,–,–,–,–,–,–,–,–,–,–,–,–,0.4
O=c1c2ncn(CCC(CO)CO)c2nc2[nH]c(-c3ccccc3)cn12,> 100,> 100,> 100,> 100,> 100,> 100,> 100,> 100,> 100,> 100,78.6,> 100,> 100,58.3,> 100,> 100
O=c1[nH]c(=O)n([C@H]2C[C@H](O)[C@@H](CO)O2)cc1/C=C/Br [BRIVUDINE],14,–,> 250,–,–,–,–,–,0.037,–,–,–,–,–,7.9,> 250
Nc1nc2c(ncn2COCCO)c(=O)[nH]1 [ACYCLOVIR],100,0.9,> 250,–,–,–,–,–,–,–,–,–,–,–,–,0.9
O=c1c2ncn(CCCCO)c2nc2[nH]c(-c3cccs3)cn12,> 100,> 100,> 100,> 100,–,–,> 100,> 100,–,> 100,> 100,> 100,> 100,> 100,–,> 100
O=c1c2ncn(CCC(CO)CO)c2nc2[nH]c(-c3ccc(F)cc3)cn12,12,8.9,> 100,> 100,> 100,> 100,> 100,> 100,> 100,> 100,> 100,> 100,> 100,82.8,> 100,28
COc1ccc(-c2cn3c(=O)c4ncn(CCCCO)c4nc3[nH]2)cc1,> 100,> 100,> 100,> 100,–,–,> 100,> 100,–,> 100,> 100,> 100,> 100,98.9,–,> 100
O=c1c2ncn(CCC(CO)CO)c2nc2[nH]c(-c3ccc4c(c3)OCO4)cn12,> 100,44.7,≥ 100,> 100,> 100,> 100,> 100,> 100,> 20,> 100,> 100,> 100,> 100,78.8,> 100,40.9
O=c1c2ncn(CCCCO)c2nc2[nH]c(-c3ccc(Cl)cc3)cn12,> 100,> 100,> 100,> 100,–,–,> 100,> 100,–,> 100,> 100,> 100,> 100,64.4,–,> 100
O=c1c2ncn(CCC(CO)CO)c2nc2[nH]c(-c3ccc(Oc4ccccc4)cc3)cn12,> 100,> 100,> 100,44,> 100,> 100,47.2,> 100,62.8,63.3,16.9,90.4,> 100,46.4,> 100,> 100
Cc1ccc(-c2cn3c(=O)c4ncn(CCC(CO)CO)c4nc3[nH]2)cc1,> 100,> 100,> 100,> 100,> 100,> 100,> 100,> 100,63.1,> 100,> 100,> 100,> 100,> 100,> 100,> 100
Nc1ccn(C[C@@H](CO)OCP(=O)(O)O)c(=O)n1 [CIDOFOVIR],5,–,> 250,–,0.72,–,–,–,–,–,–,–,–,–,–,–
O=c1c2ncn(CCCCO)c2nc2[nH]c(-c3ccc(C(F)(F)F)cc3)cn12,> 100,> 100,> 100,63.8,–,–,52.5,> 100,–,> 100,> 100,> 100,> 100,36.1,–,> 100
CN[C@@H]1C[C@H]2O[C@@](C)([C@@H]1OC)n1c3ccccc3c3c4c(c5c6ccccc6n2c5c31)C(=O)NC4 [STAUROSPORINE],–,–,–,–,–,–,–,–,–,–,0.25,–,–,–,–,–
O=c1c2ncn(CCCCO)c2nc2[nH]c(-c3ccccc3)cn12,> 100,> 100,> 100,> 100,–,–,> 100,> 100,–,> 100,> 100,> 100,> 100,69.1,–,> 100
CC(=O)O[C@@]12CO[C@@H]1C[C@H](O)[C@@]1(C)C(=O)[C@H](O)C3=C(C)[C@@H](OC(=O)[C@H](O)[C@@H](NC(=O)OC(C)(C)C)c4ccccc4)C[C@@](O)([C@@H](OC(=O)c4ccccc4)[C@H]21)C3(C)C [DOCETAXEL ANHYDROUS],–,–,–,1.19,–,–,0.89,0.003,–,0.00194,25,1.63,0.003,0.95,–,–
Cc1ccc(-c2cn3c(=O)c4ncn(CCCCO)c4nc3[nH]2)cc1,> 100,> 100,> 100,> 100,–,–,> 100,> 100,–,> 100,> 100,> 100,> 100,78.9,–,> 100
